Drawing on ChEMBL document CHEMBL1123769, “Renin inhibitors. Design of angiotensinogen transition-state analogues containing novel. (2R,3R,4R,5S)-5-amino-3,4-dihydroxy-2-isopropyl-7-methyloctanoic acid” (J Med Chem, 1987), this text covers IC50 and inhibition for ten compounds.

Usually pIC50 stands for the IC50 on a negative log10 scale, so that one unit is a factor of ten. Read a low pIC50 as a large IC50. For orientation: inhibition means the share of the control response that was lost under treatment. High values mean a response far below the control, low ones a response near the control.

The target in test [1] is T1, Renin (Homo sapiens, UniProt P00797).
T1 sequence (P00797 whole entry): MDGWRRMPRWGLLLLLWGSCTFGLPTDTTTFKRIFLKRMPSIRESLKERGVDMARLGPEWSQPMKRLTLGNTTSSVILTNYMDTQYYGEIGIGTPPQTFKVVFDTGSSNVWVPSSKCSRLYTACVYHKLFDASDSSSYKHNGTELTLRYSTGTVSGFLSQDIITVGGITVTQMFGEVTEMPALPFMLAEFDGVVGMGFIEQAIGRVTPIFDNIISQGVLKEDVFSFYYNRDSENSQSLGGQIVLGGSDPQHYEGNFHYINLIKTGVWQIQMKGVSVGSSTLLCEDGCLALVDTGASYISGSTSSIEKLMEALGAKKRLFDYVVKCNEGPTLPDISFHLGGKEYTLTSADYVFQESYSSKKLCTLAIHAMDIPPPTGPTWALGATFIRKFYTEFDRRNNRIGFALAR
Briefly: Tested for the inhibition of human plasma renin. In a few lines:
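Lyophilized human plasma with 0.1% EDTA, incubated with phenylmethanesulfonyl fluoride, maleate buffer (pH 6.0) and inhibitor in 1% Tween 80/water vehicle, 90 min at 37 °C. Angiotensin I generated was measured by radioimmunoassay kit. Percent inhibition came from inhibitor versus control plasma renin activity. IC50 was estimated graphically from 3–4 inhibitor concentrations plotted on a semilog scale.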

The target of test [2] is T2, Renin (Homo sapiens) (UniProt P00797).
T2 sequence (whole entry): T1 sequence (P00797 whole entry)
Briefly: Tested for the inhibition of human plasma renin at 10e-4 M concentration.

pIC50: −log10 of the molar value. Where a SMILES comes first, the peptide text is derived from it. [ ]: non-standard residue; d: D form. The star is where a group is joined. 1Nal = N[C@@H](Cc1cccc2ccccc12)C(=O)O; Leu(ol) = CC(C)C[C@H](N)CO; Cbz = O=C(OCc1ccccc1)*

For the compound `CC(C)C[C@@H](CO)NC(=O)[C@H](Cc1c[nH]cn1)NC(=O)[C@H](Cc1cccc2ccccc12)NC(=O)OCc1ccccc1` (Cbz-[1Nal]-His-[Leu(ol)]), the pIC50 in test [1] was 5.44.

For `CC(C)(C)OC(=O)N[C@@H](Cc1ccccc1)C(=O)N[C@@H](Cc1c[nH]cn1)C(=O)N[C@@H](Cc1ccccc1)[C@@H](O)CO`, the pIC50 in test [1] is 5.59. In test [1], `O=C(N[C@@H](Cc1cccc2ccccc12)C(=O)N[C@@H](Cc1c[nH]cn1)C(=O)N[C@@H](Cc1ccccc1)[C@@H](O)CO)OCc1ccccc1` gave a pIC50 of 6.00. In test [1], `CC[C@H](C)[C@H](NC(=O)[C@@H](C[C@H](O)[C@H](CC(C)C)NC(=O)[C@H](Cc1c[nH]cn1)NC(=O)[C@H](Cc1ccccc1)NC(=O)OC(C)(C)C)C(C)C)C(=O)NCc1ccccn1` had a pIC50 of 6.66. The same measure, in the same setting: next, `CC[C@H](C)[C@H](NC(=O)[C@@H](CC(=O)[C@H](CC(C)C)NC(=O)[C@H](Cc1c[nH]cn1)NC(=O)[C@H](Cc1ccccc1)NC(=O)OC(C)(C)C)C(C)C)C(=O)NCc1ccccn1`: 5.51.

`CC(C)C[C@@H](CO)NC(=O)[C@H](Cc1c[nH]cn1)NC(=O)[C@H](Cc1ccccc1)NC(=O)OCc1ccccc1` (HELM PEPTIDE1{[O=C(OCc1ccccc1)[*:2]].F.H.[CC(C)C[C@@H](CO)N[*:1]]}$$$$V2.0) showed an inhibition in test [2] of 22%. Turning to `CC[C@H](C)[C@H](NC(=O)[C@H](C(C)C)[C@@H](O)[C@H](O)[C@H](CC(C)C)NC(=O)[C@H](Cc1c[nH]cn1)NC(=O)[C@H](Cc1ccccc1)NC(=O)OC(C)(C)C)C(=O)NCc1ccccn1`, in test [1], the pIC50 was 6.46. Take `CC[C@H](C)CNC(=O)[C@H](C(C)C)[C@@H](O)[C@H](O)[C@H](CC(C)C)NC(=O)[C@H](Cc1c[nH]cn1)NC(=O)[C@H](Cc1ccccc1)NC(=O)OC(C)(C)C`: the pIC50 in test [1] was 5.47.

`CC(C)C[C@@H](C=O)NC(=O)[C@H](Cc1c[nH]cn1)NC(=O)[C@H](Cc1ccccc1)NC(=O)OCc1ccccc1` (Cbz-Phe-His-Leu-aldehyde) had a negative logarithm of the IC50 (pIC50) in test [1] of 6.12. `CC(C)C[C@@H](C=O)NC(=O)[C@H](Cc1c[nH]cn1)NC(=O)[C@H](Cc1cccc2ccccc12)NC(=O)OCc1ccccc1` (Cbz-[1Nal]-His-Leu-aldehyde): the pIC50 in test [1] was 7.10.
